Columns and labels:
Type in all cases: functional
[1] = tested on: Trypanosoma brucei brucei; experiment: Antitrypanosomal activity against bloodstream form of Trypanosoma brucei brucei strain 90-13 assessed as inhibition of parasite growth at 10 ug/ml after 72 hrs by resazurin reduction test; details: strain 90-13, 72 h
Procedure, shortened: (§1)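 Trypanosoma brucei brucei 90-13 bloodstream forms, grown in HMI9 with 10% FCS at 37 °C under 5% CO2. Log-phase parasites were seeded at 10^5 cells/mL with or without inhibitor, with stocks prepared in DMSO. After 72 h, resazurin was added and fluorescence was read at 530/590 nm after a further 4 h. Percent growth inhibition was calculated versus drug-free parasites, with DMSO as control.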

[2] = tested on: Trypanosoma brucei brucei; experiment: Antitrypanosomal activity against bloodstream form of Trypanosoma brucei brucei strain 90-13 assessed as inhibition of parasite growth at 1 ug/ml after 72 hrs by resazurin reduction test; details: strain 90-13, 72 h; procedure, shortened: as §1
Malme-3M = experiment: Growth inhibition of human MALME-3M cells after 48 hrs by SRB assay
Procedure, shortened: (§2)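 NCI five-dose assay against the ~60-cell-line panel (nine cancer types). Tenfold dilutions from 10−4 to 10−8 M were used with continuous 48-h exposure and SRB absorbance readout. Percent growth was computed from time-zero, control and treated absorbances. GI50 is the concentration giving 50% lower net protein increase than controls. Values not reached are reported as beyond the tested range.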

[3] = Growth inhibition of human HOP92 cells after 48 hrs by SRB assay; details: HOP-92, 48 h; procedure, shortened: as §2
NCI-H460 = experiment: Anticancer activity against human NCI-H460 cells assessed as cell growth at 100 uM after 48 hrs by SRB assay; details: NCI-H460, 48 h, read-out: Activity
Procedure, shortened: (§3)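 NCI one-dose primary screen on a three-line panel (breast MCF7, lung NCI-H460, CNS SF-268). Cells were inoculated and preincubated 24–48 h, then exposed to a single concentration of 10−4 M for 48 h. The endpoint was sulforhodamine B protein staining, and results are expressed as percent growth relative to untreated control cells. Negative values denote cytotoxicity.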

MCF7 = experiment: Anticancer activity against human MCF7 cells assessed as cell growth at 100 uM after 48 hrs by SRB assay; details: MCF7, 48 h, read-out: Activity; procedure, shortened: as §3
SF-268 = experiment: Anticancer activity against human SF268 cells assessed as cell growth at 100 uM after 48 hrs by SRB assay; details: SF-268, 48 h, read-out: Activity; procedure, shortened: as §3
SR = experiment: Growth inhibition of human SR cells after 48 hrs by SRB assay
Procedure, shortened: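 NCI ~60-cell-line five-dose screen. Cells were preincubated 24-48 h, then given compound at 10-fold dilutions from 10^-4 to 10^-8 M with 48 h continuous exposure. SRB protein stain was read by absorbance at time zero, in untreated control and with drug. GI50 was derived from [(Ti-Tz)/(C-Tz)]x100=50, TGI from Ti=Tz, and LC50 from [(Ti-Tz)/Tz]x100=-50.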

For `O=C(Nc1cccc(C(F)(F)F)c1)c1cc2ccccc2c(=O)s1`, the inhibition at 10 µg/mL [1] was -7.12% and the inhibition at 1 µg/mL [2] was 5.78%.

Molecule `COc1ccc2cc(C(=O)N3CCCCCC3)sc(=O)c2c1OC` has a GI50 (Malme-3M) of 34.7 µM, a TGI (Malme-3M; read-out: pTGI (converted)) of over 100 µM and a GI50 [3] of 2.75 µM. It also gave a TGI ([3]; read-out: pTGI (converted)) of 8.13 µM.

For `COc1ccc2cc(C(=O)Nc3ccccc3C(F)(F)F)sc(=O)c2c1OC`, the inhibition at 10 µg/mL [1] was 2.91%, the growth at 100 µM (NCI-H460) was 90% and the growth at 100 µM (MCF7) was 99%. The growth at 100 µM (SF-268) was 107% and the inhibition at 1 µg/mL [2] was 6.86%.

`Cc1c(NC(=O)c2cc3ccccc3c(=O)s2)c(=O)n(-c2ccccc2)n1C` gave a growth at 100 µM (NCI-H460) of 52%, a growth at 100 µM (MCF7) of 107% and a growth at 100 µM (SF-268) of 106%.

With `COC(=O)c1cc2ccc(OC)c(OC)c2c(=O)s1` the growth at 100 µM (NCI-H460) was 82%, the growth at 100 µM (MCF7) was 108% and the growth at 100 µM (SF-268) was 113%.

Molecule `O=C(Nc1ccccc1)c1cc2ccccc2c(=O)s1` has a growth at 100 µM (NCI-H460) of 75%, a growth at 100 µM (MCF7) of 78% and a growth at 100 µM (SF-268) of 83%.

In the case of `NS(=O)(=O)c1ccc(NC(=O)c2cc3ccccc3c(=O)s2)cc1`, the GI50 (SR) is reported as 31.6 µM and the TGI (SR; read-out: pTGI (converted)) is reported as over 100 µM.

In the case of `CCOC(=O)c1ccc(NC(=O)c2cc3ccc(OC)c(OC)c3c(=O)s2)cc1`, the inhibition at 10 µg/mL [1] is reported as 20.9%, the growth at 100 µM (NCI-H460) is reported as 103% and the growth at 100 µM (MCF7) is reported as 105%. The growth at 100 µM (SF-268) was 117% and the inhibition at 1 µg/mL [2] was -0.53%.

Molecule `O=C(c1cc2ccccc2c(=O)s1)N1CCOCC1` has an inhibition at 10 µg/mL [1] of 8.15%, a growth at 100 µM (NCI-H460) of 109% and a growth at 100 µM (MCF7) of 114%. The growth at 100 µM (SF-268) was 111% and the inhibition at 1 µg/mL [2] was 8.13%.

From ChEMBL document CHEMBL3124905, “Isothiocoumarin-3-carboxylic acid derivatives: synthesis, anticancer and antitrypanosomal activity evaluation” (Eur J Med Chem, 2014)
